Test results as given in ChEMBL document CHEMBL1156205, “Synthesis and antibacterial activity of new 9-O-arylpropenyloxime ketolides” (2010).
Converted amounts (≈) assume the structure as drawn.

Assays:
Type in all cases: functional
[1] = test system: Staphylococcus aureus; experiment: Antibacterial activity against methicillin-resistant Staphylococcus aureus 2 by agar dilution method
Procedure, shortened: (§1)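 MIC determined by agar dilution on Mueller–Hinton agar against clinical strains of methicillin-resistant S. aureus.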

[2] = test system: Staphylococcus aureus; experiment: Antibacterial activity against methicillin-susceptible Staphylococcus aureus ATCC 29213 by agar dilution method
Procedure, shortened: (§2)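 MIC determined by agar dilution on Mueller–Hinton agar against reference strains.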

[3] = test system: Streptococcus pyogenes; experiment: Antibacterial activity against Streptococcus pyogenes isolate 2 by agar dilution method
Procedure, shortened: (§3)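 MIC measured by agar dilution on Mueller–Hinton agar. Strains were a reference culture and clinically isolated strains. The pneumococcal isolates were penicillin-susceptible clinical isolates.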

[4] = test system: Streptococcus pyogenes; experiment: Antibacterial activity against Streptococcus pyogenes isolate 3 by agar dilution method; procedure, shortened: as §3
[5] = test system: Staphylococcus aureus; experiment: Antibacterial activity against methicillin-resistant Staphylococcus aureus 3 by agar dilution method; procedure, shortened: as §1
[6] = test system: Streptococcus pneumoniae; experiment: Antibacterial activity against penicillin intermediate-resistant Streptococcus pneumoniae isolate I3 by agar dilution method
Procedure, shortened: (§4)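 MIC determined by agar dilution on Mueller–Hinton agar against clinically isolated penicillin-intermediate-resistant S. pneumoniae.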

[7] = test system: Staphylococcus aureus; experiment: Antibacterial activity against methicillin-susceptible Staphylococcus aureus isolate 3 by agar dilution method
Procedure, shortened: (§5)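 MIC determined by agar dilution on Mueller–Hinton agar against clinically isolated methicillin-susceptible S. aureus.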

[8] = test system: Staphylococcus aureus; experiment: Antibacterial activity against methicillin-susceptible Staphylococcus aureus isolate 2 by agar dilution method; procedure, shortened: as §5
[9] = test system: Staphylococcus aureus; experiment: Antibacterial activity against methicillin-susceptible Staphylococcus aureus isolate 1 by agar dilution method; procedure, shortened: as §5
[10] = test system: Streptococcus pneumoniae; experiment: Antibacterial activity against penicillin-susceptible Streptococcus pneumoniae isolate S2 by agar dilution method; procedure, shortened: as §3
[11] = test system: Streptococcus pyogenes; experiment: Antibacterial activity against Streptococcus pyogenes ATCC 8668 by agar dilution method; procedure, shortened: as §3
[12] = test system: Streptococcus pneumoniae; experiment: Antibacterial activity against penicillin intermediate-resistant Streptococcus pneumoniae isolate I2 by agar dilution method; procedure, shortened: as §4
[13] = test system: Streptococcus pneumoniae; experiment: Antibacterial activity against penicillin intermediate-resistant Streptococcus pneumoniae isolate I1 by agar dilution method; procedure, shortened: as §4
[14] = test system: Streptococcus pneumoniae; experiment: Antibacterial activity against Streptococcus pneumoniae ATCC 49619 by agar dilution method; details: ATCC49619; procedure, shortened: as §2
[15] = test system: Streptococcus pneumoniae; experiment: Antibacterial activity against penicillin-susceptible Streptococcus pneumoniae isolate S1 by agar dilution method; procedure, shortened: as §3
[16] = test system: Streptococcus pyogenes; experiment: Antibacterial activity against Streptococcus pyogenes isolate 1 by agar dilution method; procedure, shortened: as §3
[17] = test system: Staphylococcus aureus; experiment: Antibacterial activity against methicillin-resistant Staphylococcus aureus 1 by agar dilution method; procedure, shortened: as §1

SMILES	MIC [1]	MIC [2]	MIC [3]	MIC [4]	MIC [5]	MIC [6]	MIC [7]	MIC [8]	MIC [9]	MIC [10]	MIC [11]	MIC [12]	MIC [13]	MIC [14]	MIC [15]	MIC [16]	MIC [17]
CC[C@H]1OC(=O)[C@H](C)C(=O)[C@H](C)[C@@H](O[C@@H]2O[C@H](C)C[C@H](N(C)C)[C@H]2O)[C@](C)(OC)C[C@@H](C)/C(=N\OC/C=C/c2cncc3ccccc23)[C@H](C)[C@@H](O)[C@]1(C)O	128 mg/L (≈ 166 µM)	1 mg/L (≈ 1.3 µM)	0.25 mg/L (≈ 0.325 µM)	0.25 mg/L (≈ 0.325 µM)	0.5 mg/L (≈ 0.649 µM)	1 mg/L (≈ 1.3 µM)	0.5 mg/L (≈ 0.649 µM)	0.5 mg/L (≈ 0.649 µM)	1 mg/L (≈ 1.3 µM)	0.25 mg/L (≈ 0.325 µM)	0.25 mg/L (≈ 0.325 µM)	0.5 mg/L (≈ 0.649 µM)	32 mg/L (≈ 41.6 µM)	0.25 mg/L (≈ 0.325 µM)	0.25 mg/L (≈ 0.325 µM)	0.06 mg/L (≈ 0.0779 µM)	128 mg/L (≈ 166 µM)
CC[C@H]1OC(=O)[C@H](C)C(=O)[C@H](C)[C@@H](O[C@@H]2O[C@H](C)C[C@H](N(C)C)[C@H]2O)[C@](C)(OC)C[C@@H](C)/C(=N\OC/C=C/c2cnc3ccccc3c2)[C@H](C)[C@@H](O)[C@]1(C)O	128 mg/L (≈ 166 µM)	0.25 mg/L (≈ 0.325 µM)	0.06 mg/L (≈ 0.0779 µM)	0.06 mg/L (≈ 0.0779 µM)	0.25 mg/L (≈ 0.325 µM)	4 mg/L (≈ 5.19 µM)	0.25 mg/L (≈ 0.325 µM)	0.25 mg/L (≈ 0.325 µM)	0.25 mg/L (≈ 0.325 µM)	0.06 mg/L (≈ 0.0779 µM)	0.06 mg/L (≈ 0.0779 µM)	0.06 mg/L (≈ 0.0779 µM)	64 mg/L (≈ 83.1 µM)	0.06 mg/L (≈ 0.0779 µM)	0.06 mg/L (≈ 0.0779 µM)	0.06 mg/L (≈ 0.0779 µM)	128 mg/L (≈ 166 µM)
CC[C@H]1OC(=O)[C@H](C)C(=O)[C@H](C)[C@@H](O[C@@H]2O[C@H](C)C[C@H](N(C)C)[C@H]2O)[C@](C)(OC)C[C@@H](C)/C(=N\OC/C=C/c2ccc3[nH]ccc3c2)[C@H](C)[C@@H](O)[C@]1(C)O	128 mg/L (≈ 169 µM)	1 mg/L (≈ 1.32 µM)	0.25 mg/L (≈ 0.33 µM)	0.25 mg/L (≈ 0.33 µM)	1 mg/L (≈ 1.32 µM)	0.25 mg/L (≈ 0.33 µM)	1 mg/L (≈ 1.32 µM)	1 mg/L (≈ 1.32 µM)	1 mg/L (≈ 1.32 µM)	0.06 mg/L (≈ 0.0792 µM)	0.25 mg/L (≈ 0.33 µM)	0.25 mg/L (≈ 0.33 µM)	32 mg/L (≈ 42.2 µM)	0.25 mg/L (≈ 0.33 µM)	0.06 mg/L (≈ 0.0792 µM)	0.06 mg/L (≈ 0.0792 µM)	128 mg/L (≈ 169 µM)
CC[C@H]1OC(=O)[C@H](C)C(=O)[C@H](C)[C@@H](O[C@@H]2O[C@H](C)C[C@H](N(C)C)[C@H]2O)[C@](C)(OC)C[C@@H](C)/C(=N\OC/C=C/c2cccc(C3OCCO3)c2)[C@H](C)[C@@H](O)[C@]1(C)O	128 mg/L (≈ 162 µM)	0.5 mg/L (≈ 0.632 µM)	0.25 mg/L (≈ 0.316 µM)	0.25 mg/L (≈ 0.316 µM)	1 mg/L (≈ 1.26 µM)	0.25 mg/L (≈ 0.316 µM)	0.5 mg/L (≈ 0.632 µM)	1 mg/L (≈ 1.26 µM)	1 mg/L (≈ 1.26 µM)	0.06 mg/L (≈ 0.0759 µM)	0.25 mg/L (≈ 0.316 µM)	0.25 mg/L (≈ 0.316 µM)	64 mg/L (≈ 80.9 µM)	0.25 mg/L (≈ 0.316 µM)	0.06 mg/L (≈ 0.0759 µM)	0.06 mg/L (≈ 0.0759 µM)	128 mg/L (≈ 162 µM)
CC[C@H]1OC(=O)[C@H](C)C(=O)[C@H](C)[C@@H](O[C@@H]2O[C@H](C)C[C@H](N(C)C)[C@H]2O)[C@](C)(OC)C[C@@H](C)/C(=N\OC/C=C/c2cncnc2)[C@H](C)[C@@H](O)[C@]1(C)O	128 mg/L (≈ 178 µM)	0.5 mg/L (≈ 0.694 µM)	0.25 mg/L (≈ 0.347 µM)	0.25 mg/L (≈ 0.347 µM)	0.5 mg/L (≈ 0.694 µM)	1 mg/L (≈ 1.39 µM)	0.5 mg/L (≈ 0.694 µM)	0.5 mg/L (≈ 0.694 µM)	0.5 mg/L (≈ 0.694 µM)	0.125 mg/L (≈ 0.173 µM)	0.25 mg/L (≈ 0.347 µM)	0.5 mg/L (≈ 0.694 µM)	128 mg/L (≈ 178 µM)	0.25 mg/L (≈ 0.347 µM)	0.125 mg/L (≈ 0.173 µM)	0.06 mg/L (≈ 0.0832 µM)	128 mg/L (≈ 178 µM)
CC[C@H]1OC(=O)[C@H](C)C(=O)[C@H](C)[C@@H](O[C@@H]2O[C@H](C)C[C@H](N(C)C)[C@H]2O)[C@](C)(OC)C[C@@H](C)/C(=N\OC/C=C/c2ccc(OC)c(OC)c2)[C@H](C)[C@@H](O)[C@]1(C)O	128 mg/L (≈ 164 µM)	1 mg/L (≈ 1.28 µM)	0.25 mg/L (≈ 0.321 µM)	0.25 mg/L (≈ 0.321 µM)	1 mg/L (≈ 1.28 µM)	0.5 mg/L (≈ 0.642 µM)	1 mg/L (≈ 1.28 µM)	1 mg/L (≈ 1.28 µM)	0.5 mg/L (≈ 0.642 µM)	0.06 mg/L (≈ 0.077 µM)	0.25 mg/L (≈ 0.321 µM)	0.5 mg/L (≈ 0.642 µM)	32 mg/L (≈ 41.1 µM)	0.25 mg/L (≈ 0.321 µM)	0.06 mg/L (≈ 0.077 µM)	0.06 mg/L (≈ 0.077 µM)	128 mg/L (≈ 164 µM)
CC[C@H]1OC(=O)[C@H](C)C(=O)[C@H](C)[C@@H](O[C@@H]2O[C@H](C)C[C@H](N(C)C)[C@H]2O)[C@](C)(OC)C[C@@H](C)/C(=N\OC/C=C/c2ccc3c(c2)OCO3)[C@H](C)[C@@H](O)[C@]1(C)O	128 mg/L (≈ 168 µM)	1 mg/L (≈ 1.31 µM)	0.25 mg/L (≈ 0.328 µM)	0.25 mg/L (≈ 0.328 µM)	1 mg/L (≈ 1.31 µM)	0.25 mg/L (≈ 0.328 µM)	0.5 mg/L (≈ 0.655 µM)	0.5 mg/L (≈ 0.655 µM)	1 mg/L (≈ 1.31 µM)	0.06 mg/L (≈ 0.0786 µM)	0.25 mg/L (≈ 0.328 µM)	0.25 mg/L (≈ 0.328 µM)	64 mg/L (≈ 83.9 µM)	0.25 mg/L (≈ 0.328 µM)	0.06 mg/L (≈ 0.0786 µM)	0.06 mg/L (≈ 0.0786 µM)	128 mg/L (≈ 168 µM)
